Experimental data taken from article PMC3115469 (Molecular microbiology, 2011).
“And” between values parts separate entries of the source, which are not always exact repeats. Identical values can stand only once. Square brackets hold non-standard residues; d marks the D form. Peptide text beside a SMILES is read from it. Orn(N5-OH,N5-Ac) = CC(=O)N(O)CCC[C@H](N)C(=O)O

What was measured:
[1] = test system: L. monocytogenes EGD-e Δhup (ΔhupDGC); experiment: [59Fe]-Hn uptake by cells, Δhup; format: cell-based, Listeria monocytogenes
[2] = test system: L. monocytogenes EGD-e ΔsrtB; experiment: [59Fe]-Hn uptake by cells, ΔsrtB; format: cell-based, Listeria monocytogenes; conditions: strain ΔsrtB
Outline: (§1)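 Cultures from overnight BHI (37°C) were passaged 1% into MOPS-L to stationary phase, then again to OD600 0.8–1. Cells were added to 37°C MOPS containing varying [59Fe]-Hn, filtered at 5 s and 1 min, washed with ice-cold 50 mM Tris, 0.05% Tween-20, pH 9, and gamma-counted. The 5 s counts were subtracted from 1 min counts to give rate. Triplicates were fitted to enzyme kinetics for KM and Vmax.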

[3] = test system: L. monocytogenes EGD-e Δhup (ΔhupDGC); experiment: [59Fe]-Hn binding to whole cells, Δhup; design: species or system Listeria monocytogenes
[4] = test system: L. monocytogenes EGD-e ΔsrtA; experiment: [59Fe]-Hn uptake by cells, ΔsrtA; format: cell-based, Listeria monocytogenes; conditions: strain ΔsrtA
Outline: as §1

[5] = test system: L. monocytogenes EGD-e ΔsrtA; experiment: [59Fe]-Hn binding to whole cells, ΔsrtA; design: species or system Listeria monocytogenes; conditions: strain ΔsrtA
Outline: (§2)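 Bacteria were grown overnight in BHI at 37°C, then passaged twice (1%) in iron-deficient MOPS-L to OD600 0.6–0.8. Cells were exposed on ice for 1 min to [59Fe]-Hn (DMSO stock diluted in ice-cold MOPS-L). They were filtered (0.45 µm), washed with 50 mM Tris-HCl pH 9.0 plus 0.05% Tween-20, and gamma-counted. Filter-only counts were subtracted. Triplicates were fitted to a one-site-plus-background model for KD and capacity (pmol/10^9 cells).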

L. monocytogenes EGD-e [6] = experiment: [59Fe]-Hn binding to whole cells, EGD-e; design: species or system Listeria monocytogenes; conditions: strain EGD-e; for Kd: read-out: Binding Kd, MOPS-L, on ice
L. monocytogenes EGD-e [7] = experiment: [59Fe]-Hn uptake by cells, EGD-e; format: cell-based, Listeria monocytogenes; conditions: for Km: read-out: Transport Km; for Km / Transport Vmax: 37°C
[8] = test system: L. monocytogenes EGD-e ΔsrtAB; experiment: [59Fe]-Hn uptake by cells, ΔsrtAB; format: cell-based, Listeria monocytogenes; conditions: strain ΔsrtAB
Outline: as §1

[9] = test system: L. monocytogenes EGD-e ΔsrtB; experiment: [59Fe]-Hn binding to whole cells, ΔsrtB; design: species or system Listeria monocytogenes
[10] = test system: L. monocytogenes EGD-e ΔsrtAB; experiment: [59Fe]-Hn binding to whole cells, ΔsrtAB; design: species or system Listeria monocytogenes; conditions: strain ΔsrtAB
Outline: as §2

[11] = test system: L. monocytogenes EGD-e Δlmo2185 (Δhbp2); experiment: [59Fe]-Hn binding to whole cells, Δlmo2185; design: species or system Listeria monocytogenes
Lmo2185 (Hbp2) = target: T1, Lmo2185 (Hbp2) (Listeria monocytogenes serovar 1/2a, UniProt Q7AP54); experiment: Equilibrium [59Fe]-Hn filter binding to purified Lmo2185
T1 sequence (Q7AP54 29-569): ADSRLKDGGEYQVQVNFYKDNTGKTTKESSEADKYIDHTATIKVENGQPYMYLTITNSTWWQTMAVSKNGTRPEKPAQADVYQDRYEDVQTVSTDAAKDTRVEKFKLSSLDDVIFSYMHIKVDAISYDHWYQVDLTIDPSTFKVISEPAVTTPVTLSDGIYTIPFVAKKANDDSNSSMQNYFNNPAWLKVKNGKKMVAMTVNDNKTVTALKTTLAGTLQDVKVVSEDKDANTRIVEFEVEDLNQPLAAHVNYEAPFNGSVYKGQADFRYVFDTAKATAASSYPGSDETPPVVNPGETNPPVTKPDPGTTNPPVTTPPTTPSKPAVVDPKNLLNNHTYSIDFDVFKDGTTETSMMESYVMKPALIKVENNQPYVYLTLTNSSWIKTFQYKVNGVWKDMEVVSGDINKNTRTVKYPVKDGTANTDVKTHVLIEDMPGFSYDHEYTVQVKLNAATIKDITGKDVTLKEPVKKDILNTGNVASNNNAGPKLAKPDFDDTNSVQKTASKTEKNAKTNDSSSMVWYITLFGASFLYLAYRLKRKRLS
Outline: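 His-tagged Hbp2 expressed in E. coli BL21 (1 mM IPTG), purified on Co-NTA and Sephacryl S-100, stripped of Hn by boiling in 0.5% SDS and acetone precipitation, then renatured in TBS pH 8.0. Protein at 30.6 pmol/mL, refolded 1 h at RT, mixed with [59Fe]-Hn (DMSO) for 30 min on ice. Filtered on cellulose acetate and gamma-counted. Triplicates, protein-free background subtracted, KD from bound-vs-total fit.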

L. monocytogenes EGD-e [12] = experiment: Growth assay in BHI with 2,2'-bipyridyl; format: cell-based, Listeria monocytogenes
HupD-6H (Lmo2431) = HupD-6H (Lmo2431) (Listeria monocytogenes, UniProt Q8Y4K7); experiment: Intrinsic Trp fluorescence quenching, ligand binding to purified 6H-HupD
L. monocytogenes EGD-e [13] = conditions: aqueous buffers; ref Jin et al., 2005; cited from earlier work
[14] = target: listerial CM Fc transporter FhuDBGC; conditions: ref Jin et al., 2005, cited from earlier work
L. monocytogenes EGD-e [15] = experiment: Iron nutrition tests on BHI agar with bipyridyl, EGD-e; format: cell-based, Listeria monocytogenes; conditions: 50 uM Fc, EGD-e and all mutant strains
E. coli FhuA = conditions: ref Newton et al., 2010; cited from earlier work
FhuD-6H (Lmo1959) = FhuD-6H (Lmo1959) (Listeria monocytogenes, UniProt Q8Y5U6); experiment: Intrinsic Trp fluorescence quenching, ligand binding to purified 6H-FhuD

C=CC1=C(C)c2cc3[n-]c(cc4nc(cc5[n-]c(cc1n2)c(C)c5CCC(=O)O)C(CCC(=O)O)=C4C)c(C)c3C=C.[59Fe+3] [[^59Fe]-Hn]
Km ([1]; read-out: Transport Km, strain Δhup): 1.1 ± 0.2 nM
Transport Vmax ([1]; strain Δhup): 7.5 pMol/10^9cells/min and 7.5 ± 0.3 pMol/10^9cells/min
Vmax as percent of the wild type rate ([1]; ΔhupDGC vs EGD-e): 27%
Km ([2]; read-out: Transport Km): 7.1 ± 7.5 nM
Transport Vmax [2]: 3.5 ± 1.6 pMol/10^9cells/min
Kd ([3]; read-out: Binding Kd, strain Δhup): 2.5 ± 0.45 nM
Binding Cap. ([3]; strain Δhup): 105 pMol/10^9cells and 105 ± 4.2 pMol/10^9cells
decrease of binding capacity ([3]; Δhup vs EGD-e): ~ 20% and 20%
Km ([4]; read-out: Transport Km): 1.4 ± 0.2 nM
Transport Vmax [4]: 23.1 ± 0.6 pMol/10^9cells/min
Kd ([5]; read-out: Binding Kd): 2.3 ± 0.16 nM
Binding Cap. [5]: 130 pMol/10^9cells and 129 ± 1.9 pMol/10^9cells
Kd (L. monocytogenes EGD-e [6]): 2 nM and 2.4 nM
Binding Cap. (L. monocytogenes EGD-e [6]): 130 pMol/10^9cells and 129.5 ± 5.6 pMol/10^9cells
Km (L. monocytogenes EGD-e [7]; strain EGD-e): 1.2 ± 0.2 nM
Hup-dependent transport rate Vmax (L. monocytogenes EGD-e [7]; residual accumulation in Δhup subtracted from wild-type, estimate): 14 pMol/10^9 cells/min
Vmax of uptake (text, unit without /min) (L. monocytogenes EGD-e [7]; strain EGD-e): 23 pMol/10^9 cells
Transport Vmax (L. monocytogenes EGD-e [7]; strain EGD-e): 22.2 ± 0.9 pMol/10^9cells/min
Km ([8]; read-out: Transport Km): 15.1 ± 6.4 nM
Transport Vmax [8]: 5.6 ±1.3 pMol/10^9cells/min
Kd ([9]; read-out: Binding Kd, strain ΔsrtB): 9.9 ± 1.3 nM
Binding Cap. ([9]; strain ΔsrtB): 19 pMol/10^9cells and 18.7 ± 0.9 pMol/10^9cells
decrease of binding capacity ([9]; ΔsrtB vs EGD-e, nanomolar range): 80%
Kd ([10]; read-out: Binding Kd): 5.1 ± 3 nM
Binding Cap. [10]: 9 pMol/10^9cells and 9 ± 1.5 pMol/10^9cells
Kd ([11]; read-out: Binding Kd, strain Δlmo2185 (Δhbp2)): 11.4 ± 2.6 nM
Binding Cap. ([11]; strain Δlmo2185 (Δhbp2)): 30.1 ± 2.9 pMol/10^9cells
decrease of binding capacity ([11]; Δhbp2 vs EGD-e, nanomolar range): 80%
Kd (Lmo2185 (Hbp2)): 12 nM

c1ccc(-c2ccccn2)nc1 [BP, 2, 2’-bipyridyl]
effect on growth in BHI (L. monocytogenes EGD-e [12]; 1 mM BP, wild type and mutant derivatives): inhibited growth

C=CC1=C(C)c2cc3[nH]c(cc4nc(cc5[nH]c(cc1n2)c(C)c5C=C)C(C)=C4CCC(=O)O)c(CCC(=O)O)c3C.[Fe+3] [Hn, haemin]
Transport Vmax ([1]; strain Δhup): 7 pMol/10^9cells/min
fold lower uptake rate than wild type ([1]; ΔhupDBGC strain vs EGD-e): 3 fold
effect on growth in BHI containing 1 mM BP (L. monocytogenes EGD-e [12]; 0.2 mM Hn added (printed), EGD-e): returned to its original growth rate
fold higher affinity of 6H-HupD than the most avid LmoFhuD binding interaction (HupD-6H (Lmo2431); relative to FhuD-FxB): 5 fold
Kd (L. monocytogenes EGD-e [6]): ~1 nM
Km (L. monocytogenes EGD-e [7]; strain EGD-e): 1 nM and ~1 nM
Transport Vmax (L. monocytogenes EGD-e [7]; strain EGD-e): 23 pMol/10^9cells/min
concentration that stimulated growth in previous study (L. monocytogenes EGD-e [13]): 200 µM

CC(=O)N(O)CCC[C@@H]1NC(=O)CNC(=O)CNC(=O)CNC(=O)[C@H](CCCN(O)C(C)=O)NC(=O)[C@H](CCCN(O)C(C)=O)NC1=O.[Fe+3] [Fc, ferrichrome] (cyclo(GGG[Orn(N5-OH,N5-Ac)][Orn(N5-OH,N5-Ac)][Orn(N5-OH,N5-Ac)]))
Kd ([14]; read-out: KD, listerial Fc acquisition, KD ≈ KM): ~1 nM
Km ([14]; read-out: KM, listerial Fc transport, KD ≈ KM): ~1 nM
Vmax of Fc transport, FhuDBGC [14]: 22 pMol/10^9 cells/min
utilization as iron source in nutrition test (L. monocytogenes EGD-e [15]): normally utilized
Vmax of Fc transport, E. coli FhuA (E. coli FhuA): 45 pMol/10^9 cells/min

C=CC1=C(C)c2cc3[nH]c(cc4nc(cc5[nH]c(cc1n2)c(C)c5CCC(=O)O)C(CCC(=O)O)=C4C)c(C)c3C=C [PPIX, protoporphyrin IX]
Kd (HupD-6H (Lmo2431)): 1150 nM
fold lower affinity for LmoHupD than Hn (HupD-6H (Lmo2431); relative to Hn): 40 fold
Kd (FhuD-6H (Lmo1959); Binding Kd FhuD-6H, intrinsic fluorescence quenching, 3–5 trials, Kd ± SD): 276 ± 32 nM
Kd (FhuD-6H (Lmo1959); KD for 6H-FhuD, fluorescence spectroscopy): 300 nM
